Only some compounds are listed: those with a hit (about 1.8% of all), similar ones and a draw of the others.
DDE Tn6 FP inh: disrupts Tn6 cyclic peptide binding to fibrin D-Dimer-E complex; P02675; Fibrin DD(E) TRITC-Tn6 fluorescence polarization displacement; inhibition, % at 8.3 µM; 0.21% of 370,000 active;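 active = inhibition above a per-campaign cutoff: mean of compounds within control limits plus 3 SD, cut at about 15% in these data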;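 note: 0% = median of all compound wells on the plate and 100% = blocking peptide control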
SIAE inh: human SIAE inhibition, primary screen; AID 1053197; Q9HAT2; SIAE FP-Rh probe binding, fluorescence polarization; 0.69% of 370,000 active; inhibition, % at 9.66 µM;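 active = inhibition above a cutoff: mean of compounds within the control limits plus 3 SD of those, cut at about 17% in these data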;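 note: 0% = plate median of compound wells and 100% = probe without SIAE protein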
Tn7 DDE FP: DD(E)-Tn7 binding inhibition, primary FP screen | P02675 | FP displacement of FITC-Tn7 peptide from fibrin DD(E); 0% = median of compound wells per plate | inhibition, % at 8.3 µM | 0.13% of 370,000 active;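 active = inhibition above the mean of compounds falling within the control limits plus 3 SD of them, cut at about 14% in these data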;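 note: 0% = plate median of compound wells and 100% = 10 µM Aha-Tn7 peptide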
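Assay system: Human fibrin DD(E) protein | Medium: Tris buffer with calcium and detergent, pH 7.8 | Reagent: 0.1 µM fluorescent Tn7 | Compound dosing: Single point at 8.3 µM | Times: 10 min preincubation, 3 h with tracer, room temperature | Detection: Fluorescence polarization of the labelled Tn7 tracer | Controls: Aha-Tn7 high control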
ABHD4 inh: inhibitors of mouse ABHD4; inhibition, % at 8.92 µM; Q8VD66; 0.54% of 370,000 active; purified mABHD4, FP-Rh probe fluorescence polarization;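 active = inhibition exceeding the mean over every tested compound plus 3 SD, cut at about 30% in these data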;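 note: 0% = plate median of compound wells and 100% = S159A mutant with DMSO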
Target sequence (Q8VD66 whole entry, looked up): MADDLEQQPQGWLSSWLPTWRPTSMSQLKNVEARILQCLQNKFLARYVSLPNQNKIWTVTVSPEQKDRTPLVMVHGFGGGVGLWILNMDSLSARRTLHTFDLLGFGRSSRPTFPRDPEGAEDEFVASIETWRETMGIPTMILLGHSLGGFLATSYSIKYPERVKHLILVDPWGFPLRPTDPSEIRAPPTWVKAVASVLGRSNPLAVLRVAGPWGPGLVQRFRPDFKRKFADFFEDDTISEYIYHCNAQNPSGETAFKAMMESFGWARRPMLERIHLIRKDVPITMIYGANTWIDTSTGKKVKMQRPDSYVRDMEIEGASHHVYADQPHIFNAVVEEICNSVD
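System: mouse ABHD4 enzyme, wild type / Medium: HEPES pH 7.0, NaCl, Pluronic buffer / Reagent: FP-Rh activity-based fluorescent probe / Control set: S159A mutant high control, sample median low control / Detection: fluorescence polarization with parallel and perpendicular emission, 525/598 nm / Schedule: 45 min + 60 min at 25 °C / Compound dosing: 8.92 µM, single dose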
TCR-CD3 inh: blocks the human TCR-CD3 interaction. TAMRA-labeled TCR probe fluorescence, biochemical. inhibition, % at 9.4 µM. 0.37% of 360,000 active. AID 651800;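 note: recombinant mutant TCR 2C K166C tagged with TAMRA read by polarization; 0% = receptor in buffer alone and 100% = receptor with positive control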
HTRA1 inh: inhibitors of human serine peptidase HTRA1 | Q92743 | recombinant HTRA1, FP-rhodamine activity-based probe, fluorescence polarization | inhibition, % at 5.96 µM | 0.5% of 340,000 active; in the data active = inhibition above about 36%;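 note: 0% = enzyme with DMSO and 100% = wells lacking enzyme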
Target sequence (Q92743 whole entry, looked up): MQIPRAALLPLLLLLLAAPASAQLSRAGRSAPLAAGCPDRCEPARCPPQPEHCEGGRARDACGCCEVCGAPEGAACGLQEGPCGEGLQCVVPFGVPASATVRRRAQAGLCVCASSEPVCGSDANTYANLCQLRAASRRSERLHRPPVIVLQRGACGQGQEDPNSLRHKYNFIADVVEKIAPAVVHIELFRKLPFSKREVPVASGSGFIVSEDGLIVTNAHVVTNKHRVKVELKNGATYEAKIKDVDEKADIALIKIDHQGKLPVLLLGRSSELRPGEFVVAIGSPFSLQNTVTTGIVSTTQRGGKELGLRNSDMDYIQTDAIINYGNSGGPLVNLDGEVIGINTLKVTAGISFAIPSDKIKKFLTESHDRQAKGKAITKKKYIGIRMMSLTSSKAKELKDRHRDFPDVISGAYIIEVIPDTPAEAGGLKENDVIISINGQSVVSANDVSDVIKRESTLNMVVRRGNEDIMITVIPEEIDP
HTRA1 conf: HTRA1 (human) inhibition, confirmation; recombinant HTRA1, FP-rhodamine activity-based probe, fluorescence polarization; 66% of 1,600 active; inhibition, % at 5.96 µM; shares compounds with HTRA1 inh; AID 540248;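 active = mean inhibition over three repeats above a set limit taken from the earlier primary screen, cut at about 37% in these data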;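 note: 0% = HTRA1 with DMSO and 100% = wells lacking HTRA1; inhibitors block probe binding so polarization drops and inhibition rises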
BSA TAMRA ctr: counter-screen for TCR-CD3 interaction inhibitors: BSA probe | shares compounds with TCR-CD3 inh | TAMRA-labeled BSA probe fluorescence counterscreen | inhibition, % at 9.4 µM | 10% of 1,200 active; in the data active = inhibition above about 23%;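 note: 0% = buffer low control and 100% = reference high control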
TCR-CD3 conf: confirmation of human TCR-CD3 interaction inhibitors; inhibition, % at 9.4 µM; 48% of 1,200 active; TAMRA-labeled TCR probe fluorescence binding assay; shares compounds with TCR-CD3 inh
DDE Tn6 FP ctr: counter-screen for inhibitors of Tn6 peptide binding to fibrin DD(E). 2% of 680 active. shares compounds with DDE Tn6 FP inh. TRITC-Tn6 fluorescence polarization displacement; 0% = median of compound wells, not DMSO. inhibition, % at 8.3 µM;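 active = inhibition above the mean of test compounds lying between the control limits plus 3 SD of those, cut at about 14% in these data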;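 note: 0% = median of compound wells and 100% = wells with Aha-Tn7 blocking peptide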
Tn6 DDE conf: DD(E)-Tn6 binding inhibition, FP confirmation; shares compounds with DDE Tn6 FP inh; FP displacement of TRITC-Tn6 peptide from DD(E); 0% = per-plate median of test wells; inhibition, % at 8.3 µM; 10% of 680 active; AID 720631;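 active = inhibition above the mean of compounds lying within the control limits plus 3 SD, cut at about 16% in these data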;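 note: 100% = high control wells holding a competing inhibitor peptide at 10 µM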
ABHD4 confirm: confirmation of mouse ABHD4 inhibitors. shares compounds with ABHD4 inh. purified mABHD4, FP-Rh probe fluorescence polarization. inhibition, % at 8.92 µM. 55% of 1,800 active;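 active = mean inhibition across replicates above the hit cutoff set in the primary screen, cut at about 30% in these data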;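 note: 0% = wild-type ABHD4 with DMSO and 100% = catalytically dead S159A mutant with DMSO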
SIAE inh conf: human SIAE inhibition, confirmation. AID 1117263. inhibition, % at 9.66 µM. 13% of 2,300 active. SIAE FP-Rh activity-based probe, fluorescence polarization. shares compounds with SIAE inh;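 active = mean inhibition of the replicates above the hit cutoff set in the primary screen, cut at about 17% in these data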;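 note: 0% = SIAE with DMSO and probe and 100% = probe without SIAE; inhibitors lower polarization as more probe stays unbound to SIAE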
Starred values were filed as active, the others as inactive. Cut-off read from the data, not from the text of the source, unless noted: active = inhibition above about 19%; inactive = the rest.

Results for COC(=O)[C@]12C[C@H](CC(=O)N3CCCC3)C(=O)N(Cc3ccc(Cl)cc3Cl)C1=C[C@H](COCc1ccccc1)O[C@@H]2C ?
DDE Tn6 FP inh: 10.1; SIAE inh: -9.3; Tn7 DDE FP: 0.6; ABHD4 inh: -1.3

Results for CC(C)CN=Cc1c(O)c([N+](=O)[O-])cc2oc3c(c12)CCCC3 ?
DDE Tn6 FP inh: -8.0; SIAE inh: 24.2*; Tn7 DDE FP: 1.1; ABHD4 inh: 20.1; TCR-CD3 inh: 6.3; HTRA1 inh: 43.6*; HTRA1 conf: 42.8*; SIAE inh conf: 1.1

What do the screens show for `O=C(O)/C=C\C(=O)Nc1ccc(N2CCN(c3ccc(Cl)c(Cl)c3)CC2)cc1`?
DDE Tn6 FP inh: 13.6; SIAE inh: 26.6*; Tn7 DDE FP: -2.3; ABHD4 inh: 39.1*; TCR-CD3 inh: 30.1*; HTRA1 inh: 56.8*; HTRA1 conf: 5.3; BSA TAMRA ctr: -3.0; TCR-CD3 conf: 0.2; ABHD4 confirm: 22.0; SIAE inh conf: 2.6

Results for CC(=O)OCCn1c2nc(=O)[nH]c(=O)c-2nc2cc(C)c(C)cc21 ?
DDE Tn6 FP inh: 1.7; SIAE inh: 20.4*; Tn7 DDE FP: 5.4; ABHD4 inh: 23.6; TCR-CD3 inh: 36.7*; HTRA1 inh: 11.9; BSA TAMRA ctr: 50.5*; TCR-CD3 conf: 34.0*

Results for COc1ccc(CN[C@@H]2CC[C@@]34CCCN3C(=O)CCC[C@H]4C2)cc1OC ?
DDE Tn6 FP inh: -2.6; SIAE inh: 2.7; Tn7 DDE FP: -4.4; ABHD4 inh: 0.9

What do the screens show for `Cc1cc(O)ccc1N=Cc1c(C(F)(F)F)[nH][nH]c1=O`?
DDE Tn6 FP inh: 76.9*; SIAE inh: 73.2*; Tn7 DDE FP: 4.1; ABHD4 inh: 108.7*; TCR-CD3 inh: 83.6*; HTRA1 inh: 103.8*; HTRA1 conf: 4.6; BSA TAMRA ctr: 29.5*; TCR-CD3 conf: 13.8; DDE Tn6 FP ctr: -5.4; Tn6 DDE conf: -0.4; ABHD4 confirm: 11.5; SIAE inh conf: 3.2

How did COC(=O)c1ccc2c(C)c(C3(O)CCCCC3)[nH]c2c1 do in these assays?
DDE Tn6 FP inh: -14.7; SIAE inh: 7.0; Tn7 DDE FP: 1.1; ABHD4 inh: -2.3; TCR-CD3 inh: -4.0; HTRA1 inh: -11.9

What do the screens show for `CNc1ccc2c3c(cccc13)C(=O)N(C)C2=O`?
DDE Tn6 FP inh: 47.4*; SIAE inh: 69.7*; Tn7 DDE FP: -6.3; ABHD4 inh: 102.6*; TCR-CD3 inh: 83.5*; HTRA1 inh: 83.7*; HTRA1 conf: 74.7*; BSA TAMRA ctr: 138.1*; TCR-CD3 conf: 103.8*; DDE Tn6 FP ctr: 53.3*; Tn6 DDE conf: 42.9*; ABHD4 confirm: 118.9*; SIAE inh conf: 66.1*

Results for COc1ccc2nc3cc(Cl)ccc3c(Nc3cc(C(C)C)c(O)cc3C)c2c1 ?
DDE Tn6 FP inh: 0.3; SIAE inh: 29.4*; Tn7 DDE FP: 7.0; ABHD4 inh: 39.6*; TCR-CD3 inh: -9.2; HTRA1 inh: 37.8*; HTRA1 conf: 28.9; ABHD4 confirm: 50.6*; SIAE inh conf: 14.4

Results for COc1ccc(-c2nn(-c3ccccc3)cc2/C=C/C(=O)N(C)CC(=O)Nc2cccc(F)c2)cc1OC ?
DDE Tn6 FP inh: -4.0; SIAE inh: -89.4; Tn7 DDE FP: 8.4; ABHD4 inh: -101.3; TCR-CD3 inh: 26.3*; HTRA1 inh: -120.0; BSA TAMRA ctr: 12.6; TCR-CD3 conf: 26.1*

Results for Cc1ccc(S(=O)(=O)Nc2nc3ccccc3nc2NCc2ccco2)cc1 ?
DDE Tn6 FP inh: 43.9*; SIAE inh: 22.8*; Tn7 DDE FP: 2.3; ABHD4 inh: 54.8*; TCR-CD3 inh: 67.0*; HTRA1 inh: 43.4*; HTRA1 conf: -5.9; BSA TAMRA ctr: -2.2; TCR-CD3 conf: 3.0; ABHD4 confirm: -4.9; SIAE inh conf: 1.6

What do the screens show for `CCN(CC)c1ccc2nc3ccc(N)cc3[n+](-c3ccccc3)c2c1`?
DDE Tn6 FP inh: active; SIAE inh: -10.9; Tn7 DDE FP: 2.3; ABHD4 inh: 10.7; TCR-CD3 inh: 123.5*; HTRA1 inh: 22.3; BSA TAMRA ctr: 121.4*; TCR-CD3 conf: 96.7*; DDE Tn6 FP ctr: -0.7; Tn6 DDE conf: 93.2*

How did CC(C)C[C@H]1COc2cccc(N3CCCC3)c2S(=O)(=O)N1C do in these assays?
DDE Tn6 FP inh: 0.9; SIAE inh: 8.4; Tn7 DDE FP: 1.0; ABHD4 inh: 2.5

Results for Cc1ccc(NC(=O)C2CCCN(c3nnc(-n4cccc4)s3)C2)cc1C (configuration not stated) ?
DDE Tn6 FP inh: -5.5; SIAE inh: -3.9; Tn7 DDE FP: -1.2; ABHD4 inh: -3.7

How did COC(=O)c1ccccc1-c1c2ccc(=N)cc-2oc2cc(N)ccc12 do in these assays?
DDE Tn6 FP inh: active; SIAE inh: active; Tn7 DDE FP: 5.1; ABHD4 inh: active; TCR-CD3 inh: active; HTRA1 inh: 135.8*; HTRA1 conf: 142.2*; BSA TAMRA ctr: active; TCR-CD3 conf: active; DDE Tn6 FP ctr: 53.3*; Tn6 DDE conf: 93.2*; ABHD4 confirm: 182.9*; SIAE inh conf: active

How did CCOc1cc(/C=N/Nc2ccc(S(=O)(=O)Nc3ccccc3C(=O)O)cc2[N+](=O)[O-])cc(Cl)c1O do in these assays?
DDE Tn6 FP inh: -5.8; SIAE inh: 31.9*; Tn7 DDE FP: -3.8; ABHD4 inh: 72.6*; TCR-CD3 inh: 1.8; HTRA1 inh: 75.3*; HTRA1 conf: 67.8*; ABHD4 confirm: 86.3*; SIAE inh conf: 16.1

Screens (PubChem BioAssay)
